Results published in ChEMBL document CHEMBL3098021, “New anti-inflammatory cembranoid diterpenoids from the Vietnamese soft coral Lobophytum crassum” (Bioorg Med Chem Lett, 2014).

Key:
HepG2 [1] = assay: Inhibition of TNF-alpha-induced COX2 mRNA expression in human HepG2 cells preincubated for 1 hr followed by TNF-alpha challenge measured after 6 hrs by RT-PCR analysis; format: functional, cell-based
[2] = (§1) Inhibition of TNF-alpha-induced NF-kappaB transcriptional activation in human HepG2 cells preincubated for 1 hr followed by TNF-alpha challenge measured after 1 hr by luciferase reporter gene assay; format: cell-based
Outline: (§2)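 HepG2 cells were transfected with an NF-κB-responsive firefly luciferase reporter plasmid (minimal CMV promoter plus tandem NF-κB response elements) and stimulated with 10 ng/mL TNFα. Compounds were tested across a concentration range, with a DMSO vehicle control and sulfasalazine (1.0 µM) as positive control. Luciferase activity was read out, data are mean ± SD (n = 3), and IC50 was derived from the dose–response.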

HepG2 [3] = assay: as §1; format: cell-based; outline: as §2
HepG2 [4] = assay: Inhibition of TNF-alpha-induced iNOS mRNA expression in human HepG2 cells preincubated for 1 hr followed by TNF-alpha challenge measured after 6 hrs by RT-PCR analysis; format: functional, cell-based

| SMILES | inhibition (HepG2 [1]) | IC50 [2] [µM] | inhibition (HepG2 [3]) | inhibition (HepG2 [4]) |
| --- | --- | --- | --- | --- |
| C/C1=C\[C@@H]2O[C@@H](O)[C@@]3(C)O[C@@]23CC/C(C)=C/CC[C@](C)(O)[C@H](O)CC1 | Dose-dependent effect | 6.63 | Dose-dependent effect | Dose-dependent effect |
| C=C1CO[C@H]2/C=C(\C)CC[C@@H](O)[C@@](C)(O)C/C=C/[C@@](C)(O)CC[C@@]12O |  | > 20 |  |  |
| C/C1=C\[C@@H]2O[C@@H](O)[C@@]3(C)O[C@@]23CC/C(C)=C/CC[C@](C)(O)[C@@H](O)CC1 | Dose-dependent effect | 6.3 | Dose-dependent effect | Dose-dependent effect |
| O=C(O)c1cc(/N=N/c2ccc(S(=O)(=O)Nc3ccccn3)cc2)ccc1O [SULFASALAZINE] |  | 0.9 |  |  |
| C=C1CO[C@H]2/C=C(\C)CC[C@@H](O)[C@@](C)(O)C/C=C/[C@](C)(O)CC[C@@]12O |  | > 20 |  |  |
